# ChEMBL document CHEMBL1287651, “Synthesis and in vitro antibacterial activity of fluoroquinolone derivatives containing 3-(N'-alkoxycarbamimidoyl)-4-(alkoxyimino) pyrrolidines” (2010)
# Assays:
# Type in all cases: functional
# Enterococcus faecalis [1] = assay: Antibacterial activity against Enterococcus faecalis 08-12 after 18 to 24 hrs by twofold serial dilution method
# Outline: (§1)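 MIC determined by the standard twofold serial dilution method on agar media, screening against Gram-positive and Gram-negative strains. Levofloxacin and gemifloxacin were run alongside as reference drugs.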
# Staphylococcus aureus [2] = assay: Antibacterial activity against Staphylococcus aureus ATCC […] after 18 to 24 hrs by twofold serial dilution method; outline: as §1
# Enterococcus faecium [3] = assay: Antibacterial activity against Enterococcus faecium 08-2 after 18 to 24 hrs by twofold serial dilution method; outline: as §1
# [4] = tested on: Staphylococcus epidermidis; assay: Antibacterial activity against methicillin-resistant Staphylococcus epidermidis 09-4 after 18 to 24 hrs by twofold serial dilution method
# Outline: (§2)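 Standard twofold serial agar dilution method on agar media for MIC determination. Screened against representative Gram-positive and Gram-negative strains. Levofloxacin and GMFX served as control drugs.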
# [5] = tested on: Staphylococcus epidermidis; assay: Antibacterial activity against methicillin-resistant Staphylococcus epidermidis 09-2 after 18 to 24 hrs by twofold serial dilution method; outline: as §2
# Pseudomonas aeruginosa [6] = assay: Antibacterial activity against Pseudomonas aeruginosa 09-34 after 18 to 24 hrs by twofold serial dilution method; outline: as §1
# Enterococcus faecium [7] = assay: Antibacterial activity against Enterococcus faecium 08-7 after 18 to 24 hrs by twofold serial dilution method; outline: as §1
# [8] = tested on: Staphylococcus epidermidis; assay: Antibacterial activity against methicillin-sensitive Staphylococcus epidermidis 09-6 after 18 to 24 hrs by twofold serial dilution method; outline: as §2
# Escherichia coli [9] = assay: Antibacterial activity against Escherichia coli 08-21 after 18 to 24 hrs by twofold serial dilution method; outline: as §1
# Streptococcus pneumoniae [10] = assay: Antibacterial activity against Streptococcus pneumoniae 08-2 after 18 to 24 hrs by twofold serial dilution method; outline: as §1
# [11] = tested on: Staphylococcus epidermidis; assay: Antibacterial activity against methicillin-resistant Staphylococcus epidermidis 09-3 after 18 to 24 hrs by twofold serial dilution method; outline: as §2
# Escherichia coli [12] = assay: Antibacterial activity against Escherichia coli ATCC 25922 after 18 to 24 hrs by twofold serial dilution method; outline: as §1
# Escherichia coli [13] = assay: Antibacterial activity against Escherichia coli 08-22 after 18 to 24 hrs by twofold serial dilution method; outline: as §1
# Klebsiella pneumoniae [14] = assay: Antibacterial activity against Klebsiella pneumoniae 09-23 after 18 to 24 hrs by twofold serial dilution method; outline: as §1
# Streptococcus pneumoniae [15] = assay: Antibacterial activity against Streptococcus pneumoniae 08-4 after 18 to 24 hrs by twofold serial dilution method; outline: as §1
# Pseudomonas aeruginosa [16] = assay: Antibacterial activity against Pseudomonas aeruginosa 09-35 after 18 to 24 hrs by twofold serial dilution method; outline: as §1
# [17] = tested on: Staphylococcus epidermidis; assay: Antibacterial activity against methicillin-sensitive Staphylococcus epidermidis 09-3 after 18 to 24 hrs by twofold serial dilution method; outline: as §2
# Enterococcus faecalis [18] = assay: Antibacterial activity against Enterococcus faecalis 08-10 after 18 to 24 hrs by twofold serial dilution method; outline: as §1
# Pseudomonas aeruginosa [19] = assay: Antibacterial activity against Pseudomonas aeruginosa ATCC 27853 after 18 to 24 hrs by twofold serial dilution method; outline: as §1
# Pseudomonas aeruginosa [20] = assay: Antibacterial activity against Pseudomonas aeruginosa 09-32 after 18 to 24 hrs by twofold serial dilution method; outline: as §1
# Klebsiella pneumoniae [21] = assay: Antibacterial activity against Klebsiella pneumoniae 09-21 after 18 to 24 hrs by twofold serial dilution method; outline: as §1
# Klebsiella pneumoniae [22] = assay: Antibacterial activity against Klebsiella pneumoniae 09-22 after 18 to 24 hrs by twofold serial dilution method; outline: as §1
# Pseudomonas aeruginosa [23] = assay: Antibacterial activity against Pseudomonas aeruginosa 09-33 after 18 to 24 hrs by twofold serial dilution method; outline: as §1
# Staphylococcus aureus [24] = assay: Antibacterial activity against methicillin-sensitive Staphylococcus aureus 08-2 after 18 to 24 hrs by twofold serial dilution method; outline: as §2
# Staphylococcus aureus [25] = assay: Antibacterial activity against methicillin-resistant Staphylococcus aureus 08-1 after 18 to 24 hrs by twofold serial dilution method; outline: as §2
structure (smiles),measurement,setting,value
CO/N=C1\CN(c2c(F)cc3c(=O)c(C(=O)O)cn(C4CC4)c3c2F)CC1/C(N)=N\OC (stereo not given),MIC,Enterococcus faecalis [1],> 128 µg/mL
same,MIC,Staphylococcus aureus [2],0.125 µg/mL
same,MIC,Enterococcus faecium [3],> 128 µg/mL
same,MIC,[4],0.25 µg/mL
same,MIC,[5],0.125 µg/mL
same,MIC,Pseudomonas aeruginosa [6],> 128 µg/mL
same,MIC,Enterococcus faecium [7],64 µg/mL
same,MIC,[8],0.25 µg/mL
same,MIC,Escherichia coli [9],> 128 µg/mL
same,MIC,Streptococcus pneumoniae [10],16 µg/mL
same,MIC,[11],0.25 µg/mL
same,MIC,Escherichia coli [12],128 µg/mL
same,MIC,Escherichia coli [13],> 128 µg/mL
same,MIC,Klebsiella pneumoniae [14],> 128 µg/mL
same,MIC,Streptococcus pneumoniae [15],4 µg/mL
same,MIC,Pseudomonas aeruginosa [16],8 µg/mL
same,MIC,[17],0.125 µg/mL
same,MIC,Enterococcus faecalis [18],> 128 µg/mL
same,MIC,Pseudomonas aeruginosa [19],4 µg/mL
same,MIC,Pseudomonas aeruginosa [20],8 µg/mL
same,MIC,Klebsiella pneumoniae [21],> 128 µg/mL
same,MIC,Klebsiella pneumoniae [22],0.25 µg/mL
same,MIC,Pseudomonas aeruginosa [23],> 128 µg/mL
same,MIC,Staphylococcus aureus [24],0.25 µg/mL
same,MIC,Staphylococcus aureus [25],0.25 µg/mL
CCO/N=C1\CN(c2c(F)cc3c(=O)c(C(=O)O)cn(C4CC4)c3c2F)CC1/C(N)=N\OC (stereo not given),MIC,Enterococcus faecalis [1],> 128 µg/mL
same,MIC,Staphylococcus aureus [2],0.125 µg/mL
same,MIC,Enterococcus faecium [3],> 128 µg/mL
same,MIC,[4],0.5 µg/mL
same,MIC,[5],0.25 µg/mL
same,MIC,Pseudomonas aeruginosa [6],> 128 µg/mL
same,MIC,Enterococcus faecium [7],0.25 µg/mL
same,MIC,[8],0.25 µg/mL
same,MIC,Escherichia coli [9],> 128 µg/mL
same,MIC,Streptococcus pneumoniae [10],32 µg/mL
same,MIC,[11],0.125 µg/mL
same,MIC,Escherichia coli [12],64 µg/mL
same,MIC,Escherichia coli [13],> 128 µg/mL
same,MIC,Klebsiella pneumoniae [14],> 128 µg/mL
same,MIC,Streptococcus pneumoniae [15],0.25 µg/mL
same,MIC,Pseudomonas aeruginosa [16],16 µg/mL
same,MIC,[17],0.25 µg/mL
same,MIC,Enterococcus faecalis [18],32 µg/mL
same,MIC,Pseudomonas aeruginosa [19],8 µg/mL
same,MIC,Pseudomonas aeruginosa [20],16 µg/mL
same,MIC,Klebsiella pneumoniae [21],> 128 µg/mL
same,MIC,Klebsiella pneumoniae [22],0.25 µg/mL
same,MIC,Pseudomonas aeruginosa [23],> 128 µg/mL
same,MIC,Staphylococcus aureus [24],0.125 µg/mL
same,MIC,Staphylococcus aureus [25],0.25 µg/mL
CCO/N=C(/N)C1CN(c2c(F)cc3c(=O)c(C(=O)O)cn(C4CC4)c3c2F)C/C1=N\OC (stereo not given),MIC,Enterococcus faecalis [1],> 128 µg/mL
same,MIC,Staphylococcus aureus [2],0.06 µg/mL
same,MIC,Enterococcus faecium [3],> 128 µg/mL
same,MIC,[4],0.06 µg/mL
same,MIC,[5],0.06 µg/mL
same,MIC,Pseudomonas aeruginosa [6],> 128 µg/mL
same,MIC,Enterococcus faecium [7],> 128 µg/mL
same,MIC,[8],0.06 µg/mL
same,MIC,Escherichia coli [9],> 128 µg/mL
same,MIC,Streptococcus pneumoniae [10],32 µg/mL
same,MIC,[11],0.06 µg/mL
same,MIC,Escherichia coli [12],> 128 µg/mL
same,MIC,Escherichia coli [13],> 128 µg/mL
same,MIC,Klebsiella pneumoniae [14],> 128 µg/mL
same,MIC,Streptococcus pneumoniae [15],1 µg/mL
same,MIC,Pseudomonas aeruginosa [16],> 128 µg/mL
same,MIC,[17],0.06 µg/mL
same,MIC,Enterococcus faecalis [18],> 128 µg/mL
same,MIC,Pseudomonas aeruginosa [19],> 128 µg/mL
same,MIC,Pseudomonas aeruginosa [20],> 128 µg/mL
same,MIC,Klebsiella pneumoniae [21],> 128 µg/mL
same,MIC,Klebsiella pneumoniae [22],2 µg/mL
same,MIC,Pseudomonas aeruginosa [23],> 128 µg/mL
same,MIC,Staphylococcus aureus [24],0.06 µg/mL
same,MIC,Staphylococcus aureus [25],0.06 µg/mL
CO/N=C1\CN(c2c(F)cc3c(=O)c(C(=O)O)cn(CCF)c3c2F)CC1/C(N)=N\O (stereo not given),MIC,Enterococcus faecalis [1],> 128 µg/mL
same,MIC,Staphylococcus aureus [2],1 µg/mL
same,MIC,Enterococcus faecium [3],> 128 µg/mL
same,MIC,[4],0.5 µg/mL
same,MIC,[5],> 128 µg/mL
same,MIC,Pseudomonas aeruginosa [6],> 128 µg/mL
same,MIC,Enterococcus faecium [7],> 128 µg/mL
same,MIC,[8],1 µg/mL
same,MIC,Escherichia coli [9],> 128 µg/mL
same,MIC,Streptococcus pneumoniae [10],1 µg/mL
same,MIC,[11],1 µg/mL
same,MIC,Escherichia coli [12],> 128 µg/mL
same,MIC,Escherichia coli [13],> 128 µg/mL
same,MIC,Klebsiella pneumoniae [14],> 128 µg/mL
same,MIC,Streptococcus pneumoniae [15],> 128 µg/mL
same,MIC,Pseudomonas aeruginosa [16],> 128 µg/mL
same,MIC,[17],0.5 µg/mL
same,MIC,Enterococcus faecalis [18],> 128 µg/mL
same,MIC,Pseudomonas aeruginosa [19],> 128 µg/mL
same,MIC,Pseudomonas aeruginosa [20],> 128 µg/mL
same,MIC,Klebsiella pneumoniae [21],> 128 µg/mL
same,MIC,Klebsiella pneumoniae [22],> 128 µg/mL
same,MIC,Pseudomonas aeruginosa [23],> 128 µg/mL
same,MIC,Staphylococcus aureus [24],> 128 µg/mL
same,MIC,Staphylococcus aureus [25],1 µg/mL
CCO/N=C1\CN(c2c(F)cc3c(=O)c(C(=O)O)cn(CCF)c3c2F)CC1/C(N)=N\O (stereo not given),MIC,Enterococcus faecalis [1],> 128 µg/mL
same,MIC,Staphylococcus aureus [2],0.5 µg/mL
same,MIC,Enterococcus faecium [3],> 128 µg/mL
same,MIC,[4],0.5 µg/mL
same,MIC,[5],4 µg/mL
same,MIC,Pseudomonas aeruginosa [6],> 128 µg/mL
same,MIC,Enterococcus faecium [7],> 128 µg/mL
same,MIC,[8],0.5 µg/mL
same,MIC,Escherichia coli [9],> 128 µg/mL
same,MIC,Streptococcus pneumoniae [10],4 µg/mL
same,MIC,[11],0.5 µg/mL
same,MIC,Escherichia coli [12],128 µg/mL
same,MIC,Escherichia coli [13],> 128 µg/mL
same,MIC,Klebsiella pneumoniae [14],> 128 µg/mL
same,MIC,Streptococcus pneumoniae [15],0.5 µg/mL
same,MIC,Pseudomonas aeruginosa [16],16 µg/mL
same,MIC,[17],0.5 µg/mL
same,MIC,Enterococcus faecalis [18],4 µg/mL
same,MIC,Pseudomonas aeruginosa [19],8 µg/mL
same,MIC,Pseudomonas aeruginosa [20],16 µg/mL
same,MIC,Klebsiella pneumoniae [21],> 128 µg/mL
same,MIC,Klebsiella pneumoniae [22],4 µg/mL
same,MIC,Pseudomonas aeruginosa [23],> 128 µg/mL
same,MIC,Staphylococcus aureus [24],0.5 µg/mL
same,MIC,Staphylococcus aureus [25],0.5 µg/mL
CO/N=C1\CN(c2c(F)cc3c(=O)c(C(=O)O)cn(CCF)c3c2F)CC1/C(N)=N\OC (stereo not given),MIC,Enterococcus faecalis [1],> 128 µg/mL
same,MIC,Staphylococcus aureus [2],0.125 µg/mL
same,MIC,Enterococcus faecium [3],> 128 µg/mL
same,MIC,[4],0.125 µg/mL
same,MIC,[5],2 µg/mL
same,MIC,Pseudomonas aeruginosa [6],> 128 µg/mL
same,MIC,Enterococcus faecium [7],> 128 µg/mL
same,MIC,[8],0.25 µg/mL
same,MIC,Escherichia coli [9],> 128 µg/mL
same,MIC,Streptococcus pneumoniae [10],4 µg/mL
same,MIC,[11],0.125 µg/mL
same,MIC,Escherichia coli [12],128 µg/mL
same,MIC,Escherichia coli [13],> 128 µg/mL
same,MIC,Klebsiella pneumoniae [14],> 128 µg/mL
same,MIC,Streptococcus pneumoniae [15],2 µg/mL
same,MIC,Pseudomonas aeruginosa [16],64 µg/mL
same,MIC,[17],0.25 µg/mL
same,MIC,Enterococcus faecalis [18],64 µg/mL
same,MIC,Pseudomonas aeruginosa [19],32 µg/mL
same,MIC,Pseudomonas aeruginosa [20],64 µg/mL
same,MIC,Klebsiella pneumoniae [21],> 128 µg/mL
same,MIC,Klebsiella pneumoniae [22],4 µg/mL
same,MIC,Pseudomonas aeruginosa [23],> 128 µg/mL
same,MIC,Staphylococcus aureus [24],0.25 µg/mL
same,MIC,Staphylococcus aureus [25],0.125 µg/mL
